High-throughput results: PubChem, several laboratories
In the library only some 3% were active in any assay of this set; here they are far more common.
PKD1 inh: blocks activity of human protein kinase D1; 0.056% of 200,000 active; AID 797; Q15139; PKD1 kinase fluorescence polarization assay; inhibition, % (test concentration not listed); in the data active means inhibition above about 50%
ROMK mod: modulates human ROMK potassium channel activity; P48048; Tet-inducible ROMK, thallium flux fluorescence; actives lie on both sides; B-score at 10 µM; 2% of 130,000 active; AID 1918;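 active means signal ratio slope over the read window, or its plate-corrected B-score, at least 3 SD from the plate mean, either direction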;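 further: B-score of the F/F0 ratio slope over 7 to 12 s after thallium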
KCC2 mod: KCC2 (human) Cl- transport modulation | B-score of Tl+ flux slope (higher = more flux/activation; lower = inhibition) at 10 µM | 2.2% of 190,000 active | KCC2 cells, thallium flux FluoZin-2 fluorescence;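 active means thallium flux slope and its plate-corrected score both differing from the plate sample mean at a set confidence after two filtering rounds, in either direction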;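 further: slope of fluorescence scaled to starting intensity during 10 to 20 s after thallium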
Rad51 HR inh: blocks human Rad51 in homologous recombination | Q06609 | inhibition, % at 10 µM | hRad51 DNA strand exchange, fluorescence dequenching | AID 1385 | 0.085% of 200,000 active;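 active means inhibition above 40% at the single screening dose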
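System: human Rad51 nucleoprotein filaments preassembled on unlabelled ssDNA. Reagent: labelled 47-mer dsDNA for strand exchange. Schedule: 30-min compound preincubation and 15-min exchange, both room temperature. Measured by: FRET fluorescence dequenching, excitation 485 nm, emission 520 nm. Read-out: Fluorescence-based percent inhibition, control- and blank-normalised. Benchmarks: plate controls and plate blanks.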
KCC2 secondary: KCC2 (human) modulation, secondary assay; shares compounds with KCC2 mod; normalised thallium flux (F/F0 slope) at 10 µM; 15% of 3,700 active; HEK293-KCC2, thallium flux, FluoZin2 fluorescence; stronger effect = higher value;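 active means thallium flux slope above the same plate's solvent-only control mean plus 3 SD; inconclusive means the two replicate wells disagree; inactive means no significant difference from solvent-only control wells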
KCC2 bumet counter: thallium flux despite bumetanide block in KCC2 cells, secondary assay 3 | HEK293-KCC2 + bumetanide/ouabain, thallium flux FluoZin2; stronger effect = higher value | shares compounds with KCC2 mod | 49% of 3,700 active | AID 1714 | normalized thallium flux at 10 µM;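 active means thallium entry rate above the same plate's blocked-transporter control wells by more than 3 SD; inconclusive means the two repeat wells disagree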;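 further: raw slope of fluorescence over initial fluorescence between 10 and 20 s after thallium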
KCC2 secondary2: confirmation of human KCC2 transport modulators. shares compounds with KCC2 mod. HEK293-KCC2, thallium flux FluoZin2 fluorescence; actives lie on both sides; F/F0 rise rate, 10–20 s post-thallium. normalized thallium flux at 10 µM. 23% of 3,700 active;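 active means thallium flux slope more than 3 SD above or below the plate's solvent-only control mean, mostly below; inconclusive means the two repeat wells disagreed; inactive means no significant shift from solvent-only controls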
HEK counter1: counter-screen for KCC2 modulators: effect in parental HEK293 cells; shares compounds with KCC2 mod; thallium flux FluoZin2, ouabain; baseline-ratio fluorescence slope, 10–20 s after thallium; thallium flux rate (normalised fluorescence) at 10 µM; 46% of 3,700 active;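 active means thallium flux rate significantly above the same plate's solvent-only control wells, beyond their mean plus 3 SD; inconclusive means the two replicate wells gave conflicting results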
KCC2 ouabain: confirmation of human KCC2 modulators with ouabain; shares compounds with KCC2 mod; HEK293-KCC2, thallium flux FluoZin2 fluorescence; bidirectional: low = inhibitor, high = activator; raw Tl+ flux slope (below DMSO = inhibition, above = activation) at 10 µM; 48% of 3,700 active;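 active means thallium flux slope beyond 3 SD from same-plate DMSO control mean in most replicates, usually higher, sometimes lower; inconclusive means repeat tests gave conflicting results; inactive means no significant difference from controls in most replicates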;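 further: slope of initial-normalized fluorescence between seconds 10 and 20 after thallium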
HEK293 Tl flux2: counter-screen for KCC2 modulators: effect in parental HEK293 cells; shares compounds with KCC2 mod; thallium flux FluoZin-2 fluorescence slope; thallium flux slope at 10 µM; 33% of 3,700 active; AID 1718;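 active means thallium flux slope above the same plate's solvent-control mean plus 3 SD in both duplicate wells; inconclusive means duplicate wells that disagreed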;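 further: run without ouabain in cells lacking the KCC2 cotransporter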
Of the large screens only hits and unclear results are named; the others gave an inactive call (follow-up assays come after a bar, where shown).

CS(=O)(=O)c1ccc2nc(N)sc2c1	none (no result: ROMK mod)
COC(=O)C[C@H]1c2cc(C(F)(F)F)ccc2S(=O)(=O)N1Cc1ccccc1OC	none (no result: PKD1 inh, ROMK mod, KCC2 mod)
CCOc1ccc(OCC)c(NC(=O)C2CCCN(c3nc(C)cc(C)n3)C2)c1 (stereo not given)	KCC2 mod -3.75 (no result: ROMK mod) | KCC2 secondary inactive | KCC2 bumet counter inactive | KCC2 secondary2 inconclusive | HEK counter1 0.00572 | KCC2 ouabain 0.0139 | HEK293 Tl flux2 inconclusive
CN(C)CCCNC(=O)/C(=C\c1ccc(-c2cccc([N+](=O)[O-])c2)o1)NC(=O)c1ccccc1	none
CC(C)c1nnc(NC(=O)c2cccnc2)s1	KCC2 mod 7.8 | KCC2 secondary inactive | KCC2 bumet counter inactive | KCC2 secondary2 inactive | HEK counter1 inactive | KCC2 ouabain inactive | HEK293 Tl flux2 inactive
O=C(C1CCCN(S(=O)(=O)c2cccnc2)C1)N1CCN(c2ccccn2)CC1 (stereo not given)	none (no result: ROMK mod)
CC1Cc2ccccc2N1C(=O)CN(C)S(=O)(=O)c1cccc2cccnc12 (stereo not given)	none (no result: ROMK mod, KCC2 mod) | KCC2 secondary inactive | KCC2 bumet counter inactive | KCC2 secondary2 0.0227 | HEK counter1 inactive | KCC2 ouabain inconclusive | HEK293 Tl flux2 inactive
Nn1c(COc2ccc(Cl)cc2)n[nH]c1=S	KCC2 mod -3.3 | KCC2 secondary inactive | KCC2 bumet counter inactive | KCC2 secondary2 inconclusive | HEK counter1 inactive | KCC2 ouabain 0.035 | HEK293 Tl flux2 inactive
O=C(COC(=O)c1ccc[nH]c1=O)NC1CCCCC1	none (no result: PKD1 inh, ROMK mod, Rad51 HR inh)
CC1CCN(C(=O)C2CCN(C(=O)c3cc4sccc4n3Cc3ccc(F)cc3)CC2)CC1	none (no result: KCC2 mod)
O=C(NNC(=O)C1CC2CCC1C2)c1sc2ccccc2c1Cl (stereo not given)	KCC2 mod 9.49 (no result: ROMK mod) | KCC2 secondary inactive | KCC2 bumet counter 0.0409 | KCC2 secondary2 inactive | HEK counter1 0.0192 | KCC2 ouabain inactive | HEK293 Tl flux2 0.0124
CCOCCCNC(=O)c1c[nH]c2ccc(OCC)cc2c1=O	none (no result: PKD1 inh)
CC(=O)c1c(C)[nH]c(C(=O)N(C)C(c2ccccc2)c2ccccc2)c1C	none
COC(=O)C1CCN(C(=O)COC(=O)CCc2nc3ccccc3c(=O)[nH]2)CC1	KCC2 mod 4.6 (no result: Rad51 HR inh) | KCC2 secondary inactive | KCC2 bumet counter inactive | KCC2 secondary2 inactive | HEK counter1 inactive | KCC2 ouabain inactive | HEK293 Tl flux2 inconclusive
CS(=O)(=O)N(CC(=O)N1CCN(c2ccc(F)cc2)CC1)c1ccc(F)c(Cl)c1	KCC2 mod -4.44 | KCC2 secondary inconclusive | KCC2 bumet counter inactive | KCC2 secondary2 0.0277 | HEK counter1 inactive | KCC2 ouabain 0.0163 | HEK293 Tl flux2 inactive
CC(=O)NC(C)C(=O)OCC(=O)c1ccc(-c2ccccc2)cc1 (stereo not given)	KCC2 mod -4.1 | KCC2 secondary inactive | KCC2 bumet counter inactive | KCC2 secondary2 inconclusive | HEK counter1 inactive | KCC2 ouabain inactive | HEK293 Tl flux2 inactive
COc1cccc(CNC(=O)C2CCN(c3cnccn3)CC2)c1	none (no result: ROMK mod)
O=C1c2oc3ccccc3c(=O)c2C(c2ccc(O)cc2)N1c1nccs1 (stereo not given)	none
COc1ccc([C@@H]2Sc3ccccc3N(CCN(C)C)C(=O)[C@@H]2OC(C)=O)cc1	KCC2 mod 4.4 | KCC2 secondary inactive | KCC2 bumet counter inactive | KCC2 secondary2 inactive | HEK counter1 inactive | KCC2 ouabain inactive | HEK293 Tl flux2 inactive
O/N=C/c1cc(Br)ccc1OCc1ccc(F)cc1	none (no result: ROMK mod, KCC2 mod)
O=C1CN(C(=O)c2cc([N+](=O)[O-])ccc2Cl)C(c2ccc(F)cc2)c2cc(F)ccc2N1 (stereo not given)	none
